ChEMBL document CHEMBL2021777 (J Med Chem, 2012)
pIC50: −log10 of the molar value. Activity calls are given as the source filed them. The calls are words filed in the database; no cut-off is given here.

Key:
Cytochrome P450 2C19 = Cytochrome P450 2C19 (Homo sapiens, UniProt P33261); assay: Inhibition of CYP2C19 up to 10 uM; assay type: ADME
Procedure, shortened: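 Percent inhibition of CYP isoforms (CYP1A, CYP2C9, CYP2C19, CYP2D6, CYP3A; CYP1A2 reported) with test compound at concentrations up to 10 μM.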

[1] = target: Neuronal acetylcholine receptor; alpha4/beta2 (Homo sapiens, UniProt P17787+P43681); assay: Antagonist activity at human alpha4beta2 nAChR expressed in SH-EP1 cells assessed as inhibition of carbamylcholine induced 86Rb+ ion efflux preincubated for 10 mins prior to carbamylcholine-induction measured after 5 mins by flip-plate technique; assay type: functional, cell-based
Neuronal acetylcholine receptor; alpha4/beta2, sequence (P17787 whole entry): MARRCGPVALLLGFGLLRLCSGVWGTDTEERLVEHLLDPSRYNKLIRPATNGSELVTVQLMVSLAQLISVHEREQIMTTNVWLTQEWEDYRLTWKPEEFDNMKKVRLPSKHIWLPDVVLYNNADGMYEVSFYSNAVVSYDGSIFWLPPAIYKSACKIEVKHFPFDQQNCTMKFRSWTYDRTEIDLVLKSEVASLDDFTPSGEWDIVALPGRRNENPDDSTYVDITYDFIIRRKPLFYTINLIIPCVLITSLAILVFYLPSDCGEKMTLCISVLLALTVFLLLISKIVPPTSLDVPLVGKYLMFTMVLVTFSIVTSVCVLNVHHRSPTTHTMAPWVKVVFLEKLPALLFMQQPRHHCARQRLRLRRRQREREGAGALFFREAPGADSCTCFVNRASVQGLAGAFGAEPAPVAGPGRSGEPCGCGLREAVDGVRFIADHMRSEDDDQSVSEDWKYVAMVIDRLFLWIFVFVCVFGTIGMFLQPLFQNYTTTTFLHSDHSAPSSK
Neuronal acetylcholine receptor; alpha4/beta2, sequence (P43681 whole entry): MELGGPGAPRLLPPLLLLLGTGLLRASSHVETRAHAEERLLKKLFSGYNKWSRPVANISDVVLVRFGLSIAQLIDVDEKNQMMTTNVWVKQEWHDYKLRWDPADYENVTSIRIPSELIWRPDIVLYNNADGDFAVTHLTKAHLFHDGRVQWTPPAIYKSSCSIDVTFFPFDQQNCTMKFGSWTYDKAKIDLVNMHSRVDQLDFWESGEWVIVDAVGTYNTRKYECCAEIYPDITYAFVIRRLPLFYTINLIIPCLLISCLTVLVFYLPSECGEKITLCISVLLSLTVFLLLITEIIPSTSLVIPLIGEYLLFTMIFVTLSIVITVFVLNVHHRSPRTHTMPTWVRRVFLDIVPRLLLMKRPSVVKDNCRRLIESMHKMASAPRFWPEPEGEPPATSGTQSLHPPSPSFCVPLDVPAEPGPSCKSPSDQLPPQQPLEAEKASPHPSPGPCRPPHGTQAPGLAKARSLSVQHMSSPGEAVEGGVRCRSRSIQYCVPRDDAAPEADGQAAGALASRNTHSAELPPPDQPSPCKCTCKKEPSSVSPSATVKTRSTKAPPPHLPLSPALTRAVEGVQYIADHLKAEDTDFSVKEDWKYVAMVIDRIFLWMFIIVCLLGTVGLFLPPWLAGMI
Procedure, shortened: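 SH-EP1 human epithelial cells stably transfected with separate human α4 and β2 subunit cDNAs express a mixed population of high-sensitivity (2:3 α4:β2) and low-sensitivity (3:2) α4β2-nAChRs. Cells were kept at low passage (1−26 from frozen stocks). Function was read as 86Rb+ ion flux.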

Mus musculus = assay: Ex-vivo beta2* nAChR receptor occupancy in mouse brain at 10 mg/kg, ip administered 30 mins prior to testing; assay type: functional; settings: route intraperitoneal
Procedure, shortened: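 Mice dosed at 10 mg/kg, or water, by intraperitoneal injection 30 min before brain collection (the forced-swim time point); ex vivo β2*-nAChR occupancy measured in brain.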

[2] = target: 5-hydroxytryptamine receptor 2B (Homo sapiens) (UniProt P41595); assay: Displacement of [3H]LSD from 5-HT2B at 10 uM
5-hydroxytryptamine receptor 2B (Homo sapiens), sequence (P41595 whole entry): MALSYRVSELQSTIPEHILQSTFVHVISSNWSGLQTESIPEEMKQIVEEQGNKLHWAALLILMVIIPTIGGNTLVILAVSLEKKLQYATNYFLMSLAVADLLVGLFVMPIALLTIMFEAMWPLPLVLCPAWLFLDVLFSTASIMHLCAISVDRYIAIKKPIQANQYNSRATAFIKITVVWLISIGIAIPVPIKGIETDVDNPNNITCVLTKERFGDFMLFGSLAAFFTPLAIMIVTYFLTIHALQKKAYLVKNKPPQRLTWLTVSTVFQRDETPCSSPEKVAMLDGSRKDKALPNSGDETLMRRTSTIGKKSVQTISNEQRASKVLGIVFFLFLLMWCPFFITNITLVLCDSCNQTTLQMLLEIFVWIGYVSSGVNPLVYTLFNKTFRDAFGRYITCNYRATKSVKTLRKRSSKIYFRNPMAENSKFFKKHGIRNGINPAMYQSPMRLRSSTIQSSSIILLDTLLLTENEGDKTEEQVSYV

[3] = target: Acetylcholine receptor; alpha1/beta1/delta/gamma (Homo sapiens) (UniProt P02708+P07510+P11230+Q07001); assay: Antagonist activity at human alpha1beta1gammadelta nAChR expressed in TE671/RD cells at 10 uM by 86Rb+ flux assay; assay type: functional, cell-based
Procedure, shortened: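 Human clonal TE671/RD cells endogenously express muscle-type α1*-nAChRs (α1, β1, γ, δ). Cells were kept at low passage (1−26 from frozen stocks). Function was read as 86Rb+ efflux, with agonist and antagonist modes tested up to 10 μM.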

[4] = Metabolic stability in mouse liver microsomes assessed as compound remaining at 1 uM after 1 hr; assay type: ADME, Microsome; settings: read-out: Stability
Procedure, shortened: (§1)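 Compound at 1 μM incubated for 1 h with human or mouse liver microsomes; percent of parent remaining unchanged.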

[5] = target: T1, 5-hydroxytryptamine receptor 3A (Homo sapiens) (UniProt P46098); assay: Displacement of [3H]LY278584 from 5-HT3 at 10 uM
T1 sequence (whole entry): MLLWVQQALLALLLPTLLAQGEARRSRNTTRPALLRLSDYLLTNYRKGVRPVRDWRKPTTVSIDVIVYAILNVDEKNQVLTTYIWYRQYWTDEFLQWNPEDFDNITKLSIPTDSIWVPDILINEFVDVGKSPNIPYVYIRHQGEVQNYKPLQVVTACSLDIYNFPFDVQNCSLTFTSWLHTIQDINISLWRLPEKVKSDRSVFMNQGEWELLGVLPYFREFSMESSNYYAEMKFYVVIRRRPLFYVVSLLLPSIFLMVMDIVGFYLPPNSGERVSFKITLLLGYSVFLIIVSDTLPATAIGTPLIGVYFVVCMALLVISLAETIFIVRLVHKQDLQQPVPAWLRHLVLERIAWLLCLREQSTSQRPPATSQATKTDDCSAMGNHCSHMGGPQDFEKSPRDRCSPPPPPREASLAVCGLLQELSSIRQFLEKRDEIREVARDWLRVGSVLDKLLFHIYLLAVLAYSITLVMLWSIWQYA

[6] = Metabolic stability in human liver microsomes assessed as compound remaining at 1 uM after 1 hr; assay type: ADME, Microsome; settings: read-out: Stability; procedure, shortened: as §1
Rattus norvegicus = species: Rattus norvegicus; assay: Displacement of radioligand from benzodiazepine receptor in rat brain; assay type: tissue-based; settings: concentration not given here
[7] = target: 5-hydroxytryptamine receptor 7 (Homo sapiens) (UniProt P34969); assay: Displacement of [3H]LSD from 5-HT7 at 10 uM
5-hydroxytryptamine receptor 7 (Homo sapiens), sequence (P34969 whole entry): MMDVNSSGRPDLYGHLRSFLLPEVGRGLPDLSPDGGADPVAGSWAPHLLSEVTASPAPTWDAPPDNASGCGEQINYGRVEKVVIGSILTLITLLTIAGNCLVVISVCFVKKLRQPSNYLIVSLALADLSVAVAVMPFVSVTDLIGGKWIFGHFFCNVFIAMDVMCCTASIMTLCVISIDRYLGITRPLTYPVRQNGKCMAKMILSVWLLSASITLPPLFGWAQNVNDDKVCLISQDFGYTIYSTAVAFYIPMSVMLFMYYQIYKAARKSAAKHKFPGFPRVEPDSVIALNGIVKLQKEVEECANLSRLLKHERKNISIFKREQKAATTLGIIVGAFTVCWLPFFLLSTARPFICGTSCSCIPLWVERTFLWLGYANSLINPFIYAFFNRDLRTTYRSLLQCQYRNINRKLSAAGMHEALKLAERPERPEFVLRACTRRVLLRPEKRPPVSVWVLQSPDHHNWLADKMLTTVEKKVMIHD

[8] = target: T2, Muscarinic acetylcholine receptor M2 (Homo sapiens) (UniProt P08172); assay: Displacement of [3H]QNB from M2 receptor at 10 uM
T2 sequence (whole entry): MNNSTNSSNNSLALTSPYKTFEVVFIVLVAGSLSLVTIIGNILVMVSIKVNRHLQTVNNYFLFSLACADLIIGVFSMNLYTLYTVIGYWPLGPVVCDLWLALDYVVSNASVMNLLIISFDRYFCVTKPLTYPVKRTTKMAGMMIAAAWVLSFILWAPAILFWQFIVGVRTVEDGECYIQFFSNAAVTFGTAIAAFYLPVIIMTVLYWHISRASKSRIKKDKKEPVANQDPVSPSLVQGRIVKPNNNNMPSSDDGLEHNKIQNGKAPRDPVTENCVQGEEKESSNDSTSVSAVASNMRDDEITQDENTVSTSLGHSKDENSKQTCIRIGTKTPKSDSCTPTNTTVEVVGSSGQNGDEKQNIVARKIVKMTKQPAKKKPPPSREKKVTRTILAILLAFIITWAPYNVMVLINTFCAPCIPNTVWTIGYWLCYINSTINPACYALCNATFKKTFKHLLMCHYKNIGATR

[9] = target: T3, Alpha-2C adrenergic receptor (Homo sapiens) (UniProt P18825); assay: Displacement of [3H]Clonidine from alpha2C adrenergic receptor at 10 uM
T3 sequence (whole entry): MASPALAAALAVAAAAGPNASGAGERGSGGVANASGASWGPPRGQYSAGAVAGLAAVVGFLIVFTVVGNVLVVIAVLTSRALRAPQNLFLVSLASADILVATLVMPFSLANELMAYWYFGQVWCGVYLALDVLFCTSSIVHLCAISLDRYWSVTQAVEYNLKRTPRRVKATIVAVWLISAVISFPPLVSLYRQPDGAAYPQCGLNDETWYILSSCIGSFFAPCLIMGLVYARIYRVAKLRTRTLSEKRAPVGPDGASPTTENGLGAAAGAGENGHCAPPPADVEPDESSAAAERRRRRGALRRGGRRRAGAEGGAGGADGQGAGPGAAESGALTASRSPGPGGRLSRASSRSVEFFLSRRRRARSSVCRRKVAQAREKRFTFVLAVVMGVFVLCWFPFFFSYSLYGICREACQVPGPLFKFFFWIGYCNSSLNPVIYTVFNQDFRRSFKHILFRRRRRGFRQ

Cytochrome P450 2C19, sequence (P33261 whole entry, canonical isoform): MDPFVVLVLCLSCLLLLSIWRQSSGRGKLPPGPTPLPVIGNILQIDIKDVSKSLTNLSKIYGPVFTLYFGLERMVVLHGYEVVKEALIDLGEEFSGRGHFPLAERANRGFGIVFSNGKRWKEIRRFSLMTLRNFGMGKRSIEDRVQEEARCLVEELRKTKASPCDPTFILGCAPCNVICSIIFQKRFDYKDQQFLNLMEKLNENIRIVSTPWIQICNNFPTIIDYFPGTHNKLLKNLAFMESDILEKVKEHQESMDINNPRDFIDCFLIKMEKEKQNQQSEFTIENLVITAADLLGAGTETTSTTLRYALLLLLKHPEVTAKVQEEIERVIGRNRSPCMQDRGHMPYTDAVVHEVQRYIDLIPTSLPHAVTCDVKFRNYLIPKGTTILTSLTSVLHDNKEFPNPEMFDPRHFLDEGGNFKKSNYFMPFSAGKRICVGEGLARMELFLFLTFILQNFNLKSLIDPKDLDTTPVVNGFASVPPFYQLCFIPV

Row | Structure (SMILES) | inhibition (INH) (Cytochrome P450 2C19) | pIC50 [1] | Activity (Mus musculus) [%] | inhibition [2] [%] | Activity [3] | remaining at 1 h, 1 µM [4] [%] | inhibition [5] [%] | remaining at 1 h, 1 µM [6] [%] | inhibition (Rattus norvegicus) [%] | inhibition [7] [%] | inhibition [8] [%] | inhibition [9] [%]
1 | CNC(=O)OCC[C@H]1C[C@@H]1c1cncc(OC[C@@H]2CCN2)c1 | <= 25% | 7.74 | 65 | 48.7 | inactive | 98 | 23.5 | 98 | 2 | 32.1 | -0.6 | 42
2 | COCC[C@H]1C[C@@H]1c1cncc(OC[C@@H]2CCN2)c1 | <= 25% | 8.25 | 85 | 24.7 | inactive | 84 | 42.4 | 84 | 26.6 | 22.7 | 0.5 | 30.6
3 | OCC[C@H]1C[C@@H]1c1cncc(OC[C@@H]2CCN2)c1 | <= 25% | 8.03 | 85 | 18.2 | inactive | 80 | 38.3 | 80 | 29.2 | 24.9 | -8.4 | 17.6
